Results from ChEMBL document CHEMBL3286189, “Discovery and SAR studies of a novel class of cytotoxic 1,4-disubstituted piperidines via Ugi reaction” (Eur J Med Chem, 2014).

Legend:
CCRF-CEM [1] = assay: Cytostatic activity against human CEM cells assessed as inhibition of cell proliferation after 72 hrs by coulter counting analysis; assay type: functional, cell-based; details: Homo sapiens, CCRF-CEM, 72 h
In short: (§1)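 Anti-proliferative screen in murine leukemia L1210, human T-lymphocyte CEM and human cervix carcinoma HeLa cultures. The value reported is the IC50, the concentration that inhibits cell proliferation by 50%.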

Malme-3M = assay: Anticancer activity against human MALME-3M cells; assay type: functional
In short: (§2)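 Values come from the NCI 60-cell-line human tumour panel, run on a single analog. Cytostatic and cytotoxic responses were read for each cell line across graded molar concentrations of that compound.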

[2] = Anticancer activity against human Hs 578T cells; assay type: functional; in short: as §2
A498 = assay: Anticancer activity against human A498 cells; assay type: functional; in short: as §2
NCI-H226 = assay: Anticancer activity against human NCI-H226 cells; assay type: functional; in short: as §2
[3] = Anticancer activity against human BT549 cells; assay type: functional; in short: as §2
[4] = Anticancer activity against human HOP92 cells; assay type: functional; in short: as §2
SW-620 = assay: Anticancer activity against human SW620 cells; assay type: functional; in short: as §2
CAKI-1 = assay: Anticancer activity against human Caki1 cells; assay type: functional
SK-MEL-5 = assay: Anticancer activity against human SK-MEL-5 cells; assay type: functional; in short: as §2
NCI-H522 = assay: Anticancer activity against human NCI-H522 cells; assay type: functional; in short: as §2
MDA-MB-468 = assay: Anticancer activity against human MDA-MB-468 cells; assay type: functional; in short: as §2
HOP-62 = assay: Anticancer activity against human HOP62 cells; assay type: functional; in short: as §2
[5] = Anticancer activity against human MOLT4 cells; assay type: functional; in short: as §2
SNB-75 = assay: Anticancer activity against human SNB75 cells; assay type: functional; in short: as §2
[6] = Anticancer activity against human LOXIMVI cells; assay type: functional; details: LOX IMVI; in short: as §2
[7] = Anticancer activity against human OVCAR3 cells; assay type: functional; in short: as §2
SN12C = assay: Anticancer activity against human SN12C cells; assay type: functional; in short: as §2
PC-3 = assay: Anticancer activity against human PC3 cells; assay type: functional; in short: as §2
NCI/ADR-RES = assay: Anticancer activity against human NCI/ADR-RES cells; assay type: functional; in short: as §2
U-251 = assay: Anticancer activity against human U251 cells; assay type: functional; in short: as §2
Huh-7 = assay: Cytostatic activity against human HuH7 cells assessed as inhibition of cell proliferation after 96 hrs by coulter counting analysis; assay type: functional, cell-based; details: Huh-7, 96 h
In short: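 Anti-proliferative testing extended to human kidney Caki-1 and human liver Huh-7 tumour cells. The value reported is the IC50, the concentration that inhibits tumour cell growth by 50%.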

IGROV-1 = assay: Anticancer activity against human IGROV1 cells; assay type: functional; in short: as §2
MCF7 = assay: Anticancer activity against human MCF7 cells; assay type: functional; in short: as §2
T47D = assay: Anticancer activity against human T47D cells; assay type: functional; in short: as §2
NCI-H23 = assay: Anticancer activity against human NCI-H23 cells; assay type: functional; in short: as §2
CCRF-CEM [8] = assay: Anticancer activity against human CCRF-CEM cells; assay type: functional; in short: as §2
COLO 205 = assay: Anticancer activity against human COLO205 cells; assay type: functional; in short: as §2
[9] = Anticancer activity against human OVCAR8 cells; assay type: functional; in short: as §2
HeLa = assay: Cytostatic activity against human HeLa cells assessed as inhibition of cell proliferation after 72 hrs by coulter counting analysis; assay type: functional, cell-based; details: Homo sapiens, HeLa, 72 h; in short: as §1
SF-268 = assay: Anticancer activity against human SF268 cells; assay type: functional; in short: as §2
NCI-H460 = assay: Anticancer activity against human NCI-H460 cells; assay type: functional; in short: as §2
SK-OV-3 = assay: Anticancer activity against human SKOV3 cells; assay type: functional; in short: as §2
[10] = Anticancer activity against human SF295 cells; assay type: functional; in short: as §2
[11] = Anticancer activity against human UO31 cells; assay type: functional
In short: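 Assayed in the NCI Cancer-60 human tumour cell line panel, with activity read across several log-step concentrations.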

TK-10 = assay: Anticancer activity against human TK10 cells; assay type: functional; in short: as §2
MDA-MB-231 = assay: Anticancer activity against human MDA-MB-231/ATCC cells; assay type: functional; in short: as §2
KM12 = assay: Anticancer activity against human KM12 cells; assay type: functional; in short: as §2
M14 = assay: Anticancer activity against human M14 cells; assay type: functional; in short: as §2
[12] = Anticancer activity against human HCC2998 cells; assay type: functional; in short: as §2
[13] = read-out: pLC50 (the source's name) (converted)

SMILES: CC(C)(C)OC(=O)N[C@@H](Cc1ccccc1)C(=O)N(Cc1ccccc1)C1(C(=O)NCc2ccccc2)CCN(Cc2ccccc2)CC1
- IC50 (CCRF-CEM [1]): 4.4 µM
- GI50 (Malme-3M): 3.02 µM
- CC50 (Malme-3M; [13]): > 100 µM
- TGI (Malme-3M; read-out: pTGI (converted)): 10 µM
- GI50 [2]: 4.27 µM
- CC50 [2, 13]: > 100 µM
- TGI ([2]; read-out: pTGI): > 100 µM
- GI50 (A498): 1.45 µM
- CC50 (A498; [13]): > 100 µM
- TGI (A498; read-out: pTGI (converted)): 6.31 µM
- GI50 (NCI-H226): 3.24 µM
- CC50 (NCI-H226; [13]): > 100 µM
- TGI (NCI-H226; read-out: pTGI): > 100 µM
- GI50 ([3]; BT-549): 2.09 µM
- CC50 ([3]; BT-549, read-out: pLC50 (the source's name) (converted)): > 100 µM
- TGI ([3]; BT-549, read-out: pTGI (converted)): 7.94 µM
- GI50 ([4]; HOP-92): 1.45 µM
- CC50 ([4]; HOP-92, read-out: pLC50 (the source's name) (converted)): > 100 µM
- TGI ([4]; HOP-92, read-out: pTGI (converted)): 5.37 µM
- GI50 (SW-620): 3.47 µM
- CC50 (SW-620; [13]): > 100 µM
- TGI (SW-620; read-out: pTGI): > 100 µM
- GI50 (CAKI-1): 2.34 µM
- CC50 (CAKI-1; [13]): > 100 µM
- TGI (CAKI-1; read-out: pTGI): > 100 µM
- GI50 (SK-MEL-5): 1.74 µM
- CC50 (SK-MEL-5; [13]): 6.31 µM
- TGI (SK-MEL-5; read-out: pTGI (converted)): 3.31 µM
- GI50 (NCI-H522): 3.98 µM
- CC50 (NCI-H522; [13]): > 100 µM
- TGI (NCI-H522; read-out: pTGI): > 100 µM
- GI50 (MDA-MB-468): 1.62 µM
- CC50 (MDA-MB-468; [13]): > 100 µM
- TGI (MDA-MB-468; read-out: pTGI (converted)): 5.89 µM
- GI50 (HOP-62): 3.89 µM
- CC50 (HOP-62; [13]): > 100 µM
- TGI (HOP-62; read-out: pTGI): > 100 µM
- GI50 ([5]; MOLT-4): 1.82 µM
- CC50 ([5]; MOLT-4, read-out: pLC50 (the source's name) (converted)): > 100 µM
- TGI ([5]; MOLT-4, read-out: pTGI (converted)): 6.31 µM
- GI50 (SNB-75): 2.95 µM
- CC50 (SNB-75; [13]): > 100 µM
- TGI (SNB-75; read-out: pTGI): > 100 µM
- GI50 [6]: 3.63 µM
- CC50 [6, 13]: > 100 µM
- TGI ([6]; read-out: pTGI (converted)): 21.4 µM
- GI50 ([7]; OVCAR-3): 3.98 µM
- CC50 ([7]; OVCAR-3, read-out: pLC50 (the source's name) (converted)): > 100 µM
- TGI ([7]; OVCAR-3, read-out: pTGI): > 100 µM
- GI50 (SN12C): 3.47 µM
- CC50 (SN12C; [13]): > 100 µM
- TGI (SN12C; read-out: pTGI): > 100 µM
- GI50 (PC-3): 2.45 µM
- CC50 (PC-3; [13]): > 100 µM
- TGI (PC-3; read-out: pTGI): > 100 µM
- GI50 (NCI/ADR-RES): 2.88 µM
- CC50 (NCI/ADR-RES; [13]): > 100 µM
- TGI (NCI/ADR-RES; read-out: pTGI (converted)): 46.8 µM
- GI50 (U-251): 3.16 µM
- CC50 (U-251; [13]): > 100 µM
- TGI (U-251; read-out: pTGI): > 100 µM
- IC50 (Huh-7): 6.4 µM
- GI50 (IGROV-1): 5.75 µM
- CC50 (IGROV-1; [13]): > 100 µM
- TGI (IGROV-1; read-out: pTGI): > 100 µM
- GI50 (MCF7): 2.82 µM
- CC50 (MCF7; [13]): > 100 µM
- TGI (MCF7; read-out: pTGI (converted)): 19.1 µM
- GI50 (T47D): 2.88 µM
- CC50 (T47D; [13]): > 100 µM
- TGI (T47D; read-out: pTGI): > 100 µM
- GI50 (NCI-H23): 5.62 µM
- CC50 (NCI-H23; [13]): > 100 µM
- TGI (NCI-H23; read-out: pTGI): > 100 µM
- GI50 (CCRF-CEM [8]): 3.31 µM
- CC50 (CCRF-CEM [8]; [13]): > 100 µM
- TGI (CCRF-CEM [8]; read-out: pTGI): > 100 µM
- GI50 (COLO 205): 1.66 µM
- CC50 (COLO 205; [13]): 6.61 µM
- TGI (COLO 205; read-out: pTGI (converted)): 3.31 µM
- GI50 ([9]; OVCAR-8): 3.47 µM
- CC50 ([9]; OVCAR-8, read-out: pLC50 (the source's name) (converted)): > 100 µM
- TGI ([9]; OVCAR-8, read-out: pTGI): > 100 µM
- IC50 (HeLa): 4.2 µM
- GI50 (SF-268): 4.9 µM
- CC50 (SF-268; [13]): > 100 µM
- TGI (SF-268; read-out: pTGI): > 100 µM
- GI50 (NCI-H460): 3.02 µM
- CC50 (NCI-H460; [13]): > 100 µM
- TGI (NCI-H460; read-out: pTGI (converted)): 87.1 µM
- GI50 (SK-OV-3): 3.02 µM
- CC50 (SK-OV-3; [13]): > 100 µM
- TGI (SK-OV-3; read-out: pTGI): > 100 µM
- GI50 ([10]; SF-295): 2.88 µM
- CC50 ([10]; SF-295, read-out: pLC50 (the source's name) (converted)): > 100 µM
- TGI ([10]; SF-295, read-out: pTGI): > 100 µM
- GI50 ([11]; UO-31): 2.14 µM
- CC50 ([11]; UO-31, read-out: pLC50 (the source's name) (converted)): > 100 µM
- TGI ([11]; UO-31, read-out: pTGI): > 100 µM
- GI50 (TK-10): 3.16 µM
- CC50 (TK-10; [13]): > 100 µM
- TGI (TK-10; read-out: pTGI (converted)): 70.8 µM
- GI50 (MDA-MB-231): 3.02 µM
- CC50 (MDA-MB-231; [13]): > 100 µM
- TGI (MDA-MB-231; read-out: pTGI (converted)): 79.4 µM
- GI50 (KM12): 4.17 µM
- CC50 (KM12; [13]): > 100 µM
- TGI (KM12; read-out: pTGI): > 100 µM
- GI50 (M14): 2.63 µM
- CC50 (M14; [13]): > 100 µM
- TGI (M14; read-out: pTGI (converted)): 44.7 µM
- GI50 ([12]; HCC 2998): 4.57 µM
- CC50 ([12]; HCC 2998, read-out: pLC50 (the source's name) (converted)): > 100 µM
- TGI ([12]; HCC 2998, read-out: pTGI): > 100 µM
